Experimental data published in ChEMBL document CHEMBL1134702, “Arylalkylidene rhodanine with bulky and hydrophobic functional group as selective HCV NS3 protease inhibitor” (Bioorg Med Chem Lett, 2001).

Experiments:
NS3 = NS3 (Hepatitis C virus, UniProt A3EZJ3); test: Inhibitory activity against hepatitis C virus (HCV) NS3 protease; set-up: species or system Hepacivirus hominis
Method in brief: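 His-tagged HCV NS3 fusion expressed in BL21(DE3) E. coli, purified, quantified by densitometry against BSA. Reaction started with GST-bead 5A5B substrate (3 µg); 37 °C, 15 min or <40% conversion. Cleavage read by SDS-PAGE, Coomassie, densitometry; IC50 determined.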

Plasminogen = Plasminogen (Homo sapiens, UniProt P00747); test: Inhibitory activity against plasmin
Method in brief: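 Fluorogenic casein-substrate protease kit assay using 0.002U plasmin per reaction at 30 °C, stopped within the linear phase of the reaction; IC50 determined.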

NS3, sequence (A3EZJ3 whole entry, the tested form may be a part): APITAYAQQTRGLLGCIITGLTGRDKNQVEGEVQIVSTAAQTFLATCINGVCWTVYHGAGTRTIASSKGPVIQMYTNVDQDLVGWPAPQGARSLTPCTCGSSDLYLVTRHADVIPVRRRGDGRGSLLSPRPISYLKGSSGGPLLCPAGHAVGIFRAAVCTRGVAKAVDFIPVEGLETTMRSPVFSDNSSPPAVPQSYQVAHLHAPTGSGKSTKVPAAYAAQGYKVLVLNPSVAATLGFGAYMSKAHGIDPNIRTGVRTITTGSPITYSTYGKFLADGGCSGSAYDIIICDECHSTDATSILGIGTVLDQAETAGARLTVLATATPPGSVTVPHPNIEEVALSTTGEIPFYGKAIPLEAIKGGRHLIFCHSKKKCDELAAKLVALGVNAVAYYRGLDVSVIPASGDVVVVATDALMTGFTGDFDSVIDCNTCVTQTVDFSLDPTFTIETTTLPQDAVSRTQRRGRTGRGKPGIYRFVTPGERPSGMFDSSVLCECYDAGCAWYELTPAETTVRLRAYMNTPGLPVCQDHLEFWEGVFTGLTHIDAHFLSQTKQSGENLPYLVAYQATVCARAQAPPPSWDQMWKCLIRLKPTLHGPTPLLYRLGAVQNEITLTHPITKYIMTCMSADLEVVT
Plasminogen, sequence (P00747 97-580 limits assumed): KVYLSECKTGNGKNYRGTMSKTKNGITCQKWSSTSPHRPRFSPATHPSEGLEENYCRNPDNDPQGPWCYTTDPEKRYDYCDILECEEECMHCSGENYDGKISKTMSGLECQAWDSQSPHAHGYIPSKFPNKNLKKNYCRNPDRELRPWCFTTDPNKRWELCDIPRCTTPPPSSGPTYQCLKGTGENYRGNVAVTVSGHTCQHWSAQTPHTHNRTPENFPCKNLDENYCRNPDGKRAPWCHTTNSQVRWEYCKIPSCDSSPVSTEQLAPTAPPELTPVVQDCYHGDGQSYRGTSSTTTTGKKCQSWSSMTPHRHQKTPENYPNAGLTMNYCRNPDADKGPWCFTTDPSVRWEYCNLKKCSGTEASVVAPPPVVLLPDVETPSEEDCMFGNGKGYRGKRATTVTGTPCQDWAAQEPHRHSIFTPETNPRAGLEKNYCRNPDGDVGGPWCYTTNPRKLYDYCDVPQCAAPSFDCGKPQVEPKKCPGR
Plasminogen, sequence (P00747 581-810 limits assumed): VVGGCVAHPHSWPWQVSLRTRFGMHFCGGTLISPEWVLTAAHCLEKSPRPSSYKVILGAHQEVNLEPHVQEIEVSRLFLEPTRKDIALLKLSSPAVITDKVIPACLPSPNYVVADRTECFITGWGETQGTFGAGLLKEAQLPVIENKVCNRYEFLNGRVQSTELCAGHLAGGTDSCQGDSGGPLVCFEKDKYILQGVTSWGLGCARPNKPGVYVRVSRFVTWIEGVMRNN

| SMILES | IC50 (NS3) [µM] | IC50 (Plasminogen) [µM] |
| --- | --- | --- |
| CCOC(=O)CN1C(=O)/C(=C(\C)c2cccc(OC(=O)N[C@@H](CC(C)C)C(=O)N(CCN(Cc3ccc(C(=O)OC)cc3)Cc3ccc(C(=O)OC)cc3)Cc3ccc(Cl)cc3)c2)SC1=S | 16 | 20 |
| O=C(O)CN1C(=O)/C(=C/c2cc([N+](=O)[O-])ccc2F)SC1=S | 64 | 13 |
| COC(=O)CN1C(=O)/C(=C/c2cc3c(cc2[N+](=O)[O-])OCO3)SC1=S | 71 | < 1 |

Further compounds by falling IC50 (NS3), results first:

| IC50 (NS3) [µM] | IC50 (Plasminogen) [µM] | SMILES |
| --- | --- | --- |
| 40 | < 1 | C=CCN1C(=O)/C(=C/c2cc3c(cc2[N+](=O)[O-])OCO3)SC1=S |
| 20 | 7 | C/C(=C1/SC(=S)N(CC(=O)O)C1=O)c1ccc(-c2ccccc2)cc1 |
| 15 | 20 | CCOC(=O)CN1C(=O)/C(=C(\C)c2cccc(NS(=O)(=O)c3ccc(-c4ccc(S(=O)(=O)NCCNC(=O)OC(C)(C)C)cc4)cc3)c2)SC1=S |
